# Experimental data as given in ChEMBL document CHEMBL3399929 (Bioorg Med Chem, 2015).
# Calls of active or inactive are those of the source. The calls are words filed in the database; no cut-off is given here.
# Legend:
# [1] = Inhibition of Mycobacterium smegmatis TMC 607 ATP synthase incubated for 10 mins prior to NADH addition measured after 1 hr by luminescence assay; design: species or system Mycolicibacterium smegmatis
# [2] = tested on: Mycobacterium tuberculosis; assay: Antimycobacterial activity against Mycobacterium tuberculosis H37Rv infected in mouse chronic TB model assessed as survival rate at 490 umol/kg administered via esophageal cannula 6 times a week for 4 weeks relative to untreated control; assay type: functional; details: 672 h
# Procedure, shortened: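 Male Balb/C mice (8–10 weeks, 18–20 g), ten per group, were infected intravenously with 5 × 10^6 CFU H37Rv in 0.2 mL. Dosing by gavage began on day 1, six times weekly for 4 weeks, with the last dose on day 28. Survival was followed to day 30. Survivors were sacrificed on day 30, and lung and spleen homogenates were plated on 7H10/OADC at 37 °C for 4–6 weeks. Results were compared with an untreated infected group.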
# [3] = tested on: Mycobacterium tuberculosis; assay: Antimycobacterial activity against Mycobacterium tuberculosis H37Rv after 4 weeks by agar dilution assay; assay type: functional; details: for MIC: Mycobacterium tuberculosis, H37Rv, 672 h, read-out: MIC100
# Procedure, shortened: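 Agar dilution method. DMSO stocks (5 mg/mL) were serially diluted in DMSO, and 0.1 mL of each was mixed into 1.9 mL Middlebrook 7H10 agar with OADC and set as slants. Each tube received about 10^5 bacilli from a 3-week Lowenstein–Jensen culture suspended in saline with 0.05% Tween-80. Tubes were incubated at 37 °C for 4 weeks. MIC was the lowest concentration with no visible growth.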
# [4] = Cytotoxicity against African green monkey Vero cells after 72 hrs yb resazurin assay; assay type: cell-based; details: chlorocebus sabaeus
# Procedure, shortened: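 Vero cells were seeded overnight in RPMI with 10% heat-inactivated FBS at 37 °C, 5% CO2. Cells were exposed in triplicate to concentrations from 100 to 1.56 µg/mL for 72 h. Resazurin (0.1%) was then added for 4–5 h, and fluorescence was read at ex 530/em 590 nm. CC50 was derived from the fluorescence plot.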
# [5] = Selectivity index, ratio of CC50 for African green monkey Vero cells to MIC100 for Mycobacterium tuberculosis H37Rv; assay type: toxicity, cell-based; details: read-out: Selectivity Index
# Procedure, shortened: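 Selectivity index is CC50 from the Vero resazurin assay divided by the agar-dilution MIC against H37Rv.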
# [6] = Cytotoxicity against mouse bone marrow macrophages […]; assay type: cell-based; details: macrophage
# [7] = tested on: Mycolicibacterium smegmatis; assay: Inhibition of Mycobacterium smegmatis TMC 607 ATP synthase at 0.3 uM incubated for 10 mins prior to NADH addition measured after 1 hr by luminescence assay
# Procedure, shortened: (§1)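 Inverted membrane vesicles from M. smegmatis were diluted to 100 µg protein/mL in 50 mM MOPS pH 7.5 with 10 mM MgCl2. Vesicles were preincubated with compound for 10 min at room temperature with stirring, then given 2.5 mM NADH for 1 min. The reaction was started with 1 mM ADP plus 10 mM potassium phosphate and run for 1 h. It was quenched with EDTA/TCA, and ATP was read by luciferase luminescence.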
# [8] = tested on: Mycobacterium tuberculosis H37Rv; assay: Inhibition of Mycobacterium tuberculosis H37Rv ATP synthase assessed as reduction in total ATP content at 0.5 ug/ml after 18 hrs by bead-vortexing settling method
# Procedure, shortened: (§2)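 H37Rv was declumped by bead-vortexing and settling, adjusted to McFarland 1, then diluted 100-fold. Portions of 1 mL in tubes with 0.5 mm glass beads were exposed to compound for 18 h at 37 °C. Samples were heated 8–10 min, chilled on ice, and bead-beater lysed. Cleared lysate ATP was measured by luciferase assay.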
# [9] = tested on: Mycobacterium tuberculosis; assay: Bactericidal activity against non-replicating Mycobacterium tuberculosis H37Rv Wayne model under hypoxic/oxygen depleted conditions assessed as log reduction after 4 days by serial dilution assay; assay type: functional
# Procedure, shortened: (§3)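 Wayne hypoxia model. A mid-log 7H9 culture was diluted to about 10^5 cfu/mL, and 10 mL was sealed in 20 mL headspace vials. Vials were stirred slowly at 37 °C for 20–22 days, until methylene blue indicator (1.5 µg/mL) decolorized. Drug was then injected through the septum, and vials were incubated 4 more days at 37 °C. Tests were run in duplicate, with CFU counted on 7H10 agar plates.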
# [10] = tested on: Mycobacterium tuberculosis; assay: Bactericidal activity against non-replicating Mycobacterium tuberculosis H37Rv Wayne model under hypoxic/oxygen depleted conditions assessed as log reduction at 5 ug/ml after 4 days by serial dilution assay; assay type: functional; procedure, shortened: as §3
# [11] = tested on: Mycolicibacterium smegmatis; assay: Inhibition of Mycobacterium smegmatis TMC 607 ATP synthase at 100 uM incubated for 10 mins prior to NADH addition measured after 1 hr by luminescence assay; procedure, shortened: as §1
# [12] = target: ATP synthase (Mycobacterium tuberculosis) (UniProt P9WPU9+P9WPU5+P9WPU7+P9WPV5+P9WPS1+P9WPV1+P9WPV7+P9WPV3); assay: Inhibition of Mycobacterium tuberculosis H37Rv ATP synthase assessed as reduction in total ATP content at 100 uM after 18 hrs by bead-vortexing settling method; assay type: protein-complex assay; procedure, shortened: as §2
# Mus musculus = species on record: Mus musculus; assay: Inhibition of Swiss mouse liver ATP synthase at 100 uM after 1 hr
# Procedure, shortened: (§4)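 Liver mitochondria came from an overnight-fasted adult Swiss mouse, isolated by differential centrifugation in sucrose/Tris-MOPS/EGTA buffer pH 7.4 and assayed the same day. Mitochondria (100 µg) were stirred at room temperature with 100 µM compound in Tris/HCl, sucrose, 5 mM MgCl2 and 100 µM diadenosine pentaphosphate, pH 7.4. The reaction was started with 1 mM ADP, 20 mM Pi and 50 mM succinate, stopped after 1 h with EDTA-TCA, and ATP was read by luciferase.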
# [13] = tested on: Mycobacterium tuberculosis; assay: Bactericidal activity against non-replicating Mycobacterium tuberculosis H37Rv Wayne model under hypoxic/oxygen depleted conditions assessed as log reduction at 100 ug/ml after 4 days by serial dilution assay; assay type: functional; procedure, shortened: as §3
# [14] = tested on: Mycobacterium tuberculosis H37Rv; assay: Inhibition of Mycobacterium tuberculosis H37Rv ATP synthase assessed as reduction in total ATP content at 50 ug/ml after 18 hrs by bead-vortexing settling method; procedure, shortened: as §2
# [15] = tested on: Mycobacterium tuberculosis H37Rv; assay: Inhibition of Mycobacterium tuberculosis H37Rv ATP synthase assessed as reduction in total ATP content at 12.5 ug/ml after 18 hrs by bead-vortexing settling method; procedure, shortened: as §2
# [16] = Inhibition of Swiss mouse liver ATP synthase after 1 hr; procedure, shortened: as §4
# [17] = Selectivity ratio of IC50 for Mycobacterium smegmatis TMC 607 ATP synthase to IC50 for Swiss mouse liver ATP synthase
# [18] = tested on: Mycobacterium tuberculosis; assay: Bactericidal activity against non-replicating Mycobacterium tuberculosis H37Rv Wayne model under hypoxic/oxygen depleted conditions assessed as log reduction at 10 ug/ml after 4 days by serial dilution assay; assay type: functional; procedure, shortened: as §3
# Escherichia coli = assay: Antibacterial activity against Escherichia coli ATCC 9637 at 50 ug/ml; assay type: functional, organism-based
# Staphylococcus aureus = assay: Antibacterial activity against Staphylococcus aureus ATCC 25923 at 50 ug/ml; assay type: functional, organism-based
# Klebsiella pneumoniae = assay: Antibacterial activity against Klebsiella pneumoniae ATCC 27736 at 50 ug/ml; assay type: functional, organism-based
# Pseudomonas aeruginosa = assay: Antibacterial activity against Pseudomonas aeruginosa ATCC BAA-427 at 50 ug/ml; assay type: functional, organism-based
# Candida albicans = assay: Antifungal activity against Candida albicans at 50 ug/ml; assay type: functional, organism-based
# Cryptococcus neoformans = assay: Antifungal activity against Cryptococcus neoformans at 50 ug/ml; assay type: functional, organism-based
# Sporothrix schenckii = assay: Antifungal activity against Sporothrix schenckii at 50 ug/ml; assay type: functional, organism-based
# [19] = tested on: Trichophyton mentagrophytes; assay: Antifungal activity against Trichophyton mentagrophytes at 50 ug/ml; assay type: functional, organism-based
# Aspergillus fumigatus = assay: Antifungal activity against Aspergillus fumigatus at 50 ug/ml; assay type: functional, organism-based
# Candida parapsilosis = assay: Antifungal activity against Candida parapsilosis ATCC 22019 at 50 ug/ml; assay type: functional, organism-based
# [20] = tested on: Mycobacterium tuberculosis; assay: Bactericidal activity against non-replicating Mycobacterium tuberculosis H37Rv Wayne model under hypoxic/oxygen depleted conditions assessed as log reduction at 50 ug/ml after 4 days by serial dilution assay; assay type: functional; procedure, shortened: as §3
smiles,measurement,setting,value
CCN(CC)Cc1cc(N(c2cc(C)nc3cc(Cl)ccc23)S(=O)(=O)c2c(C)cc(C)cc2C)ccc1O,IC50,[1]; read-out: IC50,1040 nM
CCN(CC)Cc1cc(N(c2cc(C)nc3cc(Cl)ccc23)S(=O)(=O)c2ccc(Cl)c(Cl)c2)ccc1O,IC50,[1]; read-out: IC50,1260 nM
CC[C@@H](CO)NCCN[C@@H](CC)CO [ETHAMBUTOL],survival at 490 µmol/kg,[2],90%
CCN(CC)Cc1cc(N(c2cc(C)nc3cc(Cl)ccc23)S(=O)(=O)c2cccc3cccnc23)ccc1O,IC50,[1]; read-out: IC50,1850 nM
CCN(CC)Cc1cc(N(c2cc(C)nc3cc(Cl)ccc23)S(=O)(=O)c2cccc(C(F)(F)F)c2)ccc1O,IC50,[1]; read-out: IC50,1360 nM
CCN(CC)Cc1cc(N(c2cc(C)nc3cc(Cl)ccc23)S(=O)(=O)c2ccc([N+](=O)[O-])cc2)ccc1O,IC50,[1]; read-out: IC50,390 nM
same,MIC100,[3],6.25 µg/mL
same,CC50 at 72 h,[4],55 µg/mL
same,selectivity ratio,[5],18
CCN(CC)Cc1cc(N(c2cc(C)nc3cc(Cl)ccc23)S(=O)(=O)[C@@]23CCC(CC2=O)C3(C)C)ccc1O,IC50,[1]; read-out: IC50,3410 nM
CCN(CC)Cc1cc(N(c2cc(C)nc3cc(Cl)ccc23)S(=O)(=O)c2ccc(Cl)cc2)ccc1O,IC50,[1]; read-out: IC50,530 nM
same,MIC100,[3],6.25 µg/mL
same,CC50 at 72 h,[4],> 300 µg/mL
same,selectivity ratio,[5],> 48
same,Activity,[6],Non-toxic
NNC(=O)c1ccncc1 [ISONIAZID],IC50,[1],Not Active
same,inhibition,[7],0%
same,MIC,[3],0.1 µg/mL
same,inhibition,[8],78.5%
same,MIC,"[9]; Mycobacterium tuberculosis, H37Rv, 96 h, read-out: MIC100",≤ 0.12 µg/mL
same,log10CFU/ml,[10],0.21
CCN(CC)Cc1cc(N(c2cc(C)nc3cc(Cl)ccc23)S(=O)(=O)c2cccc3ccccc23)ccc1O,IC50,[1]; read-out: IC50,1000 nM
same,MIC,[3],12.5 µg/mL
C(=NC1CCCCC1)=NC1CCCCC1 [DICYCLOHEXYLCARBODIIMIDE],inhibition,[11],99.5%
same,inhibition,[12],30%
same,inhibition,Mus musculus,83%
same,MIC100,[9],inactive
same,log10CFU/ml,[13],4.68
CCN(CC)Cc1cc(N(c2cc(C)nc3cc(Cl)ccc23)S(=O)(=O)c2cc(Cl)ccc2Cl)ccc1O,IC50,[1]; read-out: IC50,1340 nM
CCN(CC)Cc1cc(N(c2cc(C)nc3cc(Cl)ccc23)S(=O)(=O)c2cc(C)cc(C)c2)ccc1O,IC50,[1]; read-out: IC50,1830 nM
CCN(CC)Cc1cc(N(c2cc(C)nc3cc(Cl)ccc23)S(=O)(=O)c2ccc(Cl)s2)ccc1O,IC50,[1]; read-out: IC50,360 nM
same,MIC100,[3],6.25 µg/mL
CCN(CC)Cc1cc(N(c2cc(C)nc3cc(Cl)ccc23)S(=O)(=O)c2ccc3ccccc3c2)ccc1O,IC50,[1]; read-out: IC50,920 nM
same,MIC,[3],> 25 µg/mL
CCN(CC)Cc1cc(N(c2cc(C)nc3cc(Cl)ccc23)S(=O)(=O)c2ccc(Cl)cc2Cl)ccc1O,IC50,[1]; read-out: IC50,630 nM
same,MIC100,[3],3.12 µg/mL
same,CC50 at 72 h,[4],> 300 µg/mL
same,selectivity ratio,[5],> 48
same,inhibition,[14],26%
same,inhibition,[15],54%
same,IC50,[16],> 100000 nM
same,Ratio IC50,[17],> 155
same,MIC100,[9],3.12 µg/mL
same,log10CFU/ml,[13],1.64
same,log10CFU/ml,[18],0.79
same,Activity,Escherichia coli,inactive
same,Activity,Staphylococcus aureus,inactive
same,Activity,Klebsiella pneumoniae,inactive
same,Activity,Pseudomonas aeruginosa,inactive
same,Activity,Candida albicans,inactive
same,Activity,Cryptococcus neoformans,inactive
same,Activity,Sporothrix schenckii,inactive
same,Activity,[19],inactive
same,Activity,Aspergillus fumigatus,inactive
same,Activity,Candida parapsilosis,inactive
same,Activity,[6],Non-toxic
CCN(CC)Cc1cc(N(c2cc(C)nc3cc(Cl)ccc23)S(=O)(=O)c2c(C(C)C)cc(C(C)C)cc2C(C)C)ccc1O,IC50,[1]; read-out: IC50,3290 nM
Cc1ncc([N+](=O)[O-])n1CCO [METRONIDAZOLE],IC50,[1],Not Active
same,MIC100,[9],inactive
same,log10CFU/ml,[20],1.16
CCN(CC)Cc1cc(N(c2cc(C)nc3cc(Cl)ccc23)S(=O)(=O)c2ccc(C#N)cc2)ccc1O,IC50,[1]; read-out: IC50,740 nM
same,MIC,[3],> 12.5 µg/mL
CCN(CC)Cc1cc(Nc2cc(C)nc3cc(Cl)ccc23)ccc1O,IC50,[1]; read-out: IC50,5450 nM
same,MIC,[3],> 50 µg/mL
CO[C@H]1/C=C/O[C@@]2(C)Oc3c(C)c(O)c4c(O)c(c(/C=N/N5CCN(C)CC5)c(O)c4c3C2=O)NC(=O)/C(C)=C\C=C\[C@H](C)[C@H](O)[C@@H](C)[C@@H](O)[C@@H](C)[C@H](OC(C)=O)[C@@H]1C,inhibition,[8],69.6%
CCN(CC)Cc1cc(N(c2cc(C)nc3cc(Cl)ccc23)S(=O)(=O)c2cccs2)ccc1O,IC50,[1]; read-out: IC50,1570 nM
